From ChEMBL document CHEMBL4007456, “Heterocyclyl Tetracyclines. 1. 7-Trifluoromethyl-8-Pyrrolidinyltetracyclines: Potent, Broad Spectrum Antibacterial Agents with Enhanced Activity against Pseudomonas aeruginosa” (2017) come the findings set out here.

SMILES strings stand for the structures. ≈ marks a conversion by molar mass, not a printed value.

The first assay relates to Acinetobacter baumannii. Description: Antibacterial activity against gram-negative Acinetobacter baumannii AB250 by CLSI method. The assay is classed as functional. The method, boiled down: (§1)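 Broth microdilution MIC per CLSI in cation-adjusted Mueller Hinton broth, prepared fresh and held at 4 °C. Defibrinated horse blood added where appropriate. Compounds serially diluted in sterile deionized water. Strains from ATCC unless otherwise noted. Runs accepted when comparator antibiotics fell within QC ranges for ATCC quality control strains.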
As for `CC1CCN(C)C1c1cc(O)c2c(c1C(F)(F)F)C[C@H]1C[C@H]3[C@H](N(C)C)C(O)=C(C(N)=O)C(=O)[C@@]3(O)C(O)=C1C2=O` (stereo not given in full), the MIC worked out at 8 µg/mL (≈ 13.8 µM).
In turn, `CC(C)N1CCC[C@H]1c1cc(O)c2c(c1C(F)(F)F)C[C@H]1C[C@H]3[C@H](N(C)C)C(O)=C(C(N)=O)C(=O)[C@@]3(O)C(O)=C1C2=O` had an MIC of 2 µg/mL (≈ 3.37 µM).

The next assay concerns Stenotrophomonas maltophilia. Description: Antibacterial activity against gram-negative Stenotrophomonas maltophilia SM256 by CLSI method. The format is functional. In outline: as §1
Compound `CC1CCN(C)C1c1cc(O)c2c(c1C(F)(F)F)C[C@H]1C[C@H]3[C@H](N(C)C)C(O)=C(C(N)=O)C(=O)[C@@]3(O)C(O)=C1C2=O` (stereo not given in full) displayed an MIC of 1 µg/mL (≈ 1.73 µM).
`CC(C)N1CCC[C@H]1c1cc(O)c2c(c1C(F)(F)F)C[C@H]1C[C@H]3[C@H](N(C)C)C(O)=C(C(N)=O)C(=O)[C@@]3(O)C(O)=C1C2=O`: the MIC came out at 4 µg/mL (≈ 6.74 µM).

For a further assay, the system named is Burkholderia cenocepacia. Description: Antibacterial activity against gram-negative Burkholderia cenocepacia BC240 by CLSI method. The assay is classed as functional. In outline: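 Defibrinated horse blood added where appropriate. Compounds serially diluted in sterile deionized water. Strains from ATCC unless otherwise noted. Runs accepted when comparator antibiotics fell within QC ranges for ATCC quality control strains.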
With `CC1CCN(C)C1c1cc(O)c2c(c1C(F)(F)F)C[C@H]1C[C@H]3[C@H](N(C)C)C(O)=C(C(N)=O)C(=O)[C@@]3(O)C(O)=C1C2=O` (stereo not given in full), the minimum inhibitory concentration (MIC) came to 16 µg/mL (≈ 27.6 µM).
`CC(C)N1CCC[C@H]1c1cc(O)c2c(c1C(F)(F)F)C[C@H]1C[C@H]3[C@H](N(C)C)C(O)=C(C(N)=O)C(=O)[C@@]3(O)C(O)=C1C2=O` displayed an MIC of 16 µg/mL (≈ 27 µM).

In a further assay the test system is Enterococcus faecalis. Description: Antibacterial activity against gram-positive Enterococcus faecalis EFs327 harboring tet(M) by CLSI method. The assay is classed as functional. In outline:
(§2)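 CLSI broth microdilution MIC in fresh cation-adjusted Mueller Hinton broth, supplemented with defibrinated horse blood where appropriate. Compounds serially diluted in sterile deionized water. Runs accepted when comparator antibiotics against ATCC quality-control strains fell within recommended ranges.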
`CC1CCN(C)C1c1cc(O)c2c(c1C(F)(F)F)C[C@H]1C[C@H]3[C@H](N(C)C)C(O)=C(C(N)=O)C(=O)[C@@]3(O)C(O)=C1C2=O` (stereo not given in full) had an MIC of 4 µg/mL (≈ 6.9 µM).
On the same count and under the same terms, the same measure for `CC(C)N1CCC[C@H]1c1cc(O)c2c(c1C(F)(F)F)C[C@H]1C[C@H]3[C@H](N(C)C)C(O)=C(C(N)=O)C(=O)[C@@]3(O)C(O)=C1C2=O`: 0.5 µg/mL (≈ 0.842 µM).

Another assay has as its system Enterococcus faecium. In words: Antibacterial activity against gram-positive Enterococcus faecium EFm404 harboring tet(M) by CLSI method. The assay is classed as functional. The method, boiled down:
as §2
In turn, `CC1CCN(C)C1c1cc(O)c2c(c1C(F)(F)F)C[C@H]1C[C@H]3[C@H](N(C)C)C(O)=C(C(N)=O)C(=O)[C@@]3(O)C(O)=C1C2=O` (stereo not given in full) yielded an MIC of 2 µg/mL (≈ 3.45 µM).
In the case of `CC(C)N1CCC[C@H]1c1cc(O)c2c(c1C(F)(F)F)C[C@H]1C[C@H]3[C@H](N(C)C)C(O)=C(C(N)=O)C(=O)[C@@]3(O)C(O)=C1C2=O`, the MIC was 0.25 µg/mL (≈ 0.421 µM).

For the next assay, the system named is Klebsiella pneumoniae. In words: Antibacterial activity against gram-negative Klebsiella pneumoniae KP457 harboring blacTX-M-15 extended spectrum beta-lactamase gene by CLSI method. The assay is classed as functional. In outline: as §2
With `CC1CCN(C)C1c1cc(O)c2c(c1C(F)(F)F)C[C@H]1C[C@H]3[C@H](N(C)C)C(O)=C(C(N)=O)C(=O)[C@@]3(O)C(O)=C1C2=O` (stereo not given in full), the MIC was found to be 4 µg/mL (≈ 6.9 µM).
Take `CC(C)N1CCC[C@H]1c1cc(O)c2c(c1C(F)(F)F)C[C@H]1C[C@H]3[C@H](N(C)C)C(O)=C(C(N)=O)C(=O)[C@@]3(O)C(O)=C1C2=O`: the MIC was determined as 8 µg/mL (≈ 13.5 µM).

The test system of a further assay is Proteus mirabilis. In words: Antibacterial activity against gram-negative Proteus mirabilis PM385 by CLSI method. The assay is classed as functional. In outline:
as §1
Regarding `CC1CCN(C)C1c1cc(O)c2c(c1C(F)(F)F)C[C@H]1C[C@H]3[C@H](N(C)C)C(O)=C(C(N)=O)C(=O)[C@@]3(O)C(O)=C1C2=O` (stereo not given in full), the MIC stood at 8 µg/mL (≈ 13.8 µM).
In turn, `CC(C)N1CCC[C@H]1c1cc(O)c2c(c1C(F)(F)F)C[C@H]1C[C@H]3[C@H](N(C)C)C(O)=C(C(N)=O)C(=O)[C@@]3(O)C(O)=C1C2=O` displayed an MIC of 4 µg/mL (≈ 6.74 µM).

The test system of a further assay is Pseudomonas aeruginosa. In words: Antibacterial activity against gram-negative Pseudomonas aeruginosa PA555 by CLSI method. The format is functional. In outline: as §1
Turning to `CC1CCN(C)C1c1cc(O)c2c(c1C(F)(F)F)C[C@H]1C[C@H]3[C@H](N(C)C)C(O)=C(C(N)=O)C(=O)[C@@]3(O)C(O)=C1C2=O` (stereo not given in full), inhibition of growth (MIC) required 32 µg/mL (≈ 55.2 µM).
In the case of `CC(C)N1CCC[C@H]1c1cc(O)c2c(c1C(F)(F)F)C[C@H]1C[C@H]3[C@H](N(C)C)C(O)=C(C(N)=O)C(=O)[C@@]3(O)C(O)=C1C2=O`, inhibition of growth (MIC) required 32 µg/mL (≈ 53.9 µM).

The test system of a further assay is Enterobacter cloacae. Description: Antibacterial activity against gram-negative Enterobacter cloacae EC1603 harboring tet(A) by CLSI method. The assay is classed as functional. In outline: as §2
Consider `CC1CCN(C)C1c1cc(O)c2c(c1C(F)(F)F)C[C@H]1C[C@H]3[C@H](N(C)C)C(O)=C(C(N)=O)C(=O)[C@@]3(O)C(O)=C1C2=O` (stereo not given in full), for which the MIC stood at 2 µg/mL (≈ 3.45 µM).
With `CC(C)N1CCC[C@H]1c1cc(O)c2c(c1C(F)(F)F)C[C@H]1C[C@H]3[C@H](N(C)C)C(O)=C(C(N)=O)C(=O)[C@@]3(O)C(O)=C1C2=O`, the minimum inhibitory concentration (MIC) was found to be 16 µg/mL (≈ 27 µM).

A further assay relates to Staphylococcus aureus. Description: Antibacterial activity against gram-positive Staphylococcus aureus SA101 by CLSI method. The assay is classed as functional. In outline: as §1
The compound `CC1CCN(C)C1c1cc(O)c2c(c1C(F)(F)F)C[C@H]1C[C@H]3[C@H](N(C)C)C(O)=C(C(N)=O)C(=O)[C@@]3(O)C(O)=C1C2=O` (stereo not given in full) registered an MIC of 0.5 µg/mL (≈ 0.863 µM).
On the same count and under the same terms, then `CC(C)N1CCC[C@H]1c1cc(O)c2c(c1C(F)(F)F)C[C@H]1C[C@H]3[C@H](N(C)C)C(O)=C(C(N)=O)C(=O)[C@@]3(O)C(O)=C1C2=O`, with 0.125 µg/mL (≈ 0.211 µM).

For a further assay, the system named is Staphylococcus aureus. Description: Antibacterial activity against gram-positive Staphylococcus aureus SA161 harboring tet(M) by CLSI method. The assay is classed as functional. In outline: as §2
In turn, `CC1CCN(C)C1c1cc(O)c2c(c1C(F)(F)F)C[C@H]1C[C@H]3[C@H](N(C)C)C(O)=C(C(N)=O)C(=O)[C@@]3(O)C(O)=C1C2=O` (stereo not given in full) registered an MIC of 4 µg/mL (≈ 6.9 µM).
The same measure, in the same setting: the same measure for `CC(C)N1CCC[C@H]1c1cc(O)c2c(c1C(F)(F)F)C[C@H]1C[C@H]3[C@H](N(C)C)C(O)=C(C(N)=O)C(=O)[C@@]3(O)C(O)=C1C2=O`: 2 µg/mL (≈ 3.37 µM).

Another assay deals with Staphylococcus aureus. In words: Antibacterial activity against gram-positive Staphylococcus aureus SA158 harboring tet(K) by CLSI method. The format is functional. The method, boiled down:
as §2
As for `CC1CCN(C)C1c1cc(O)c2c(c1C(F)(F)F)C[C@H]1C[C@H]3[C@H](N(C)C)C(O)=C(C(N)=O)C(=O)[C@@]3(O)C(O)=C1C2=O` (stereo not given in full), the MIC is 0.0312 µg/mL (≈ 0.0538 µM).
On the same count and under the same terms, then `CC(C)N1CCC[C@H]1c1cc(O)c2c(c1C(F)(F)F)C[C@H]1C[C@H]3[C@H](N(C)C)C(O)=C(C(N)=O)C(=O)[C@@]3(O)C(O)=C1C2=O`, with 0.0625 µg/mL (≈ 0.105 µM).

Another assay deals with Streptococcus pneumoniae. In words: Antibacterial activity against gram-positive Streptococcus pneumoniae SP160 harboring tet(M) by CLSI method. The format is functional. The method, boiled down: as §2
In the case of `CC1CCN(C)C1c1cc(O)c2c(c1C(F)(F)F)C[C@H]1C[C@H]3[C@H](N(C)C)C(O)=C(C(N)=O)C(=O)[C@@]3(O)C(O)=C1C2=O` (stereo not given in full), the MIC was ≤ 0.0156 µg/mL.
Still for that read-out and setting: then `CC(C)N1CCC[C@H]1c1cc(O)c2c(c1C(F)(F)F)C[C@H]1C[C@H]3[C@H](N(C)C)C(O)=C(C(N)=O)C(=O)[C@@]3(O)C(O)=C1C2=O`, with ≤ 0.0156 µg/mL.

A further assay concerns Escherichia coli. In words: Antibacterial activity against gram-negative Escherichia coli EC107 by CLSI method. The format is functional. In outline: as §1
With `CC1CCN(C)C1c1cc(O)c2c(c1C(F)(F)F)C[C@H]1C[C@H]3[C@H](N(C)C)C(O)=C(C(N)=O)C(=O)[C@@]3(O)C(O)=C1C2=O` (stereo not given in full), 0.0625 µg/mL (≈ 0.108 µM) was the least that counted as inhibitory (MIC).
Still for that read-out and setting: then `CC(C)N1CCC[C@H]1c1cc(O)c2c(c1C(F)(F)F)C[C@H]1C[C@H]3[C@H](N(C)C)C(O)=C(C(N)=O)C(=O)[C@@]3(O)C(O)=C1C2=O`, with 0.125 µg/mL (≈ 0.211 µM).

The subject of another assay is Escherichia coli. Description: Antibacterial activity against gram-negative Escherichia coli EC155 harboring tet(A) by CLSI method. The assay is classed as functional. In outline: as §2
Compound `CC1CCN(C)C1c1cc(O)c2c(c1C(F)(F)F)C[C@H]1C[C@H]3[C@H](N(C)C)C(O)=C(C(N)=O)C(=O)[C@@]3(O)C(O)=C1C2=O` (stereo not given in full) gave an MIC of 2 µg/mL (≈ 3.45 µM).
As for `CC(C)N1CCC[C@H]1c1cc(O)c2c(c1C(F)(F)F)C[C@H]1C[C@H]3[C@H](N(C)C)C(O)=C(C(N)=O)C(=O)[C@@]3(O)C(O)=C1C2=O`, the MIC came to 1 µg/mL (≈ 1.68 µM).

What is called MIC is the least concentration at which growth counts as inhibited. Low values mean inhibition by little substance, high ones a need for much substance.
